Results reported in ChEMBL document CHEMBL1153554, “Mechanisms by which the G333D mutation in human immunodeficiency virus type 1 Reverse transcriptase facilitates dual resistance to zidovudine and lamivudine” (Antimicrob Agents Chemother, 2008).
Active and inactive are the calls of the source. The calls are words filed in the database; no cut-off is given here.

What was measured:
[1] = target: T1, Human immunodeficiency virus type 1 reverse transcriptase (Human immunodeficiency virus 1, UniProt Q72547, L210W/M184V/M41L/T215Y); assay: Binding affinity to HIV1 LAI reverse transcriptase M41L/L210W/T215Y/M184V mutant
[2] = test system: Human immunodeficiency virus type 1 reverse transcriptase (Human immunodeficiency virus 1), Q72547 [M184V]; assay: Ratio of Kpol to Kd for HIV1 LAI reverse transcriptase M184V mutant
How it was run: (§1)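 Pre-steady-state rapid quench: 400 nM active-site RT and 40 nM ³²P-P20/T57 DNA T/P were preincubated in 50 mM Tris-HCl pH 7.5, 50 mM KCl, then mixed with nucleotide in the same buffer containing 20 mM MgCl₂. Quenched with 0.3 M EDTA from 10 ms to 30 min, run on urea-PAGE. kobs came from single-exponential fits; kpol and Kd came from a hyperbolic fit versus nucleotide concentration.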

[3] = test system: Human immunodeficiency virus type 1 reverse transcriptase (Human immunodeficiency virus 1), Q72547 [M184V]; assay: Resistance (selectivity ratio) of HIV1 LAI reverse transcriptase M184V mutant relative to wild type
[4] = test system: Human immunodeficiency virus 1; assay: Ratio of Kpol to Kd for HIV1 LAI reverse transcriptase M41L/L210W/T215Y/M184V/G333D mutant; how it was run: as §1
[5] = target: Human immunodeficiency virus type 1 reverse transcriptase (Human immunodeficiency virus 1) (UniProt Q72547); assay: Ratio of Kpol to Kd for wild type HIV1 LAI reverse transcriptase; how it was run: as §1
[6] = test system: Human immunodeficiency virus type 1 reverse transcriptase (Human immunodeficiency virus 1), Q72547 [M41L,L210W,T215Y]; assay: Ratio of Kpol to Kd for HIV1 LAI reverse transcriptase M41L/L210W/T215Y mutant; how it was run: as §1
[7] = target: T2, Human immunodeficiency virus type 1 reverse transcriptase (Human immunodeficiency virus 1, UniProt Q72547); assay: Binding affinity to wild type HIV1 LAI reverse transcriptase
How it was run: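 Bacterially expressed, purified RT, corrected for active-site concentration, preincubated at 400 nM with 40 nM 5′-³²P-labelled 20-nt DNA primer annealed to a 57-nt DNA template in 50 mM Tris-HCl pH 7.5, 50 mM KCl. It was then rapid-quench mixed 1:1 with nucleotide in the same buffer plus 20 mM MgCl₂. EDTA quench at 10 ms–30 min; urea-PAGE. k_obs fitted single-exponential; K_d from hyperbolic k_obs-versus-concentration fit.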

[8] = target: T3, Human immunodeficiency virus type 1 reverse transcriptase (Human immunodeficiency virus 1, UniProt Q72547, M184V); assay: Binding affinity to HIV1 LAI reverse transcriptase M184V mutant
[9] = target: T4, Human immunodeficiency virus type 1 reverse transcriptase (Human immunodeficiency virus 1, UniProt Q72547, L210W/M41L/T215Y); assay: Binding affinity to HIV1 LAI reverse transcriptase M41L/L210W/T215Y mutant
[10] = test system: Human immunodeficiency virus type 1 reverse transcriptase (Human immunodeficiency virus 1), Q72547 [M41L,L210W,T215Y]; assay: Binding affinity to HIV1 LAI reverse transcriptase M41L/L210W/T215Y mutant relative to wild type
[11] = test system: Human immunodeficiency virus type 1 reverse transcriptase (Human immunodeficiency virus 1), Q72547 [M41L,L210W,T215Y,M184V]; assay: Binding affinity to HIV1 LAI reverse transcriptase M41L/L210W/T215Y/M184V mutant relative to wild type
[12] = Binding affinity to HIV1 LAI reverse transcriptase M41L/L210W/T215Y/M184V/G333D mutant; design: species or system Human immunodeficiency virus 1
[13] = test system: Human immunodeficiency virus 1; assay: Binding affinity to HIV1 LAI reverse transcriptase M41L/L210W/T215Y/M184V/G333D mutant relative to wild type
[14] = test system: Human immunodeficiency virus type 1 reverse transcriptase (Human immunodeficiency virus 1), Q72547 [M41L,L210W,T215Y,M184V]; assay: Ratio of Kpol to Kd for HIV1 LAI reverse transcriptase M41L/L210W/T215Y/M184V mutant; how it was run: as §1
[15] = test system: Human immunodeficiency virus 1; assay: (§2) Selectivity ratio of Kd for excision of zidovudine-monophosphate terminated DNA/DNA template/primer duplex chain in HIV1 LAI reverse transcriptase M41L/L210W/T215Y/M184V mutant to Kd for excision of zidovudine-monophosphate terminated DNA/DNA template/primer duplex chain in wild type HIV1 LAI reverse transcriptase by gel shift mobility assay
[16] = test system: Human immunodeficiency virus type 1 reverse transcriptase (Human immunodeficiency virus 1), Q72547 [M184V]; assay: Binding affinity to HIV1 LAI reverse transcriptase M184V mutant assessed as ATP-mediated excision of zidovudine-monophosphate from chain terminated RNA/DNA template/primer duplex at 100 uM
How it was run: (§3)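 The AZT-MP-terminated ³²P-P20 primer was annealed to a 35-nt RNA template (T35). 200 nM active-site RT with 20 nM T/P in 50 mM Tris-HCl pH 8.0, 50 mM KCl. Started with 3.0 mM ATP and 10 mM MgCl₂. Timed aliquots were quenched and separated on denaturing urea-PAGE, then phosphorimaged.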

[17] = target: T1, Human immunodeficiency virus type 1 reverse transcriptase; assay: Binding affinity to HIV1 LAI reverse transcriptase M41L/L210W/T215Y/M184V mutant assessed as ATP-mediated excision of zidovudine-monophosphate terminated DNA/DNA template/primer duplex chain at 100 uM by gel shift mobility assay
How it was run: (§4)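 Native 4% PAGE in Tris-acetate pH 8.0 with 1 mM EDTA, 30 min at 100 V, room temperature. The shifted band was taken as a 1:1 RT-T/P complex to give Kd. Mean ± SD of three experiments.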

[18] = target: T4, Human immunodeficiency virus type 1 reverse transcriptase; assay: Binding affinity to HIV1 LAI reverse transcriptase M41L/L210W/T215Y mutant assessed as ATP-mediated excision of zidovudine-monophosphate terminated DNA/DNA template/primer duplex chain at 100 uM by gel shift mobility assay; how it was run: as §4
[19] = test system: Human immunodeficiency virus 1; assay: as §2, with “zidovudine-monophosphate from chain” for “zidovudine-monophosphate”, “duplex” for “duplex chain”, “M41L/L210W/T215Y/K65R/G333D” for “M41L/L210W/T215Y/M184V”
[20] = target: T3, Human immunodeficiency virus type 1 reverse transcriptase; assay: Binding affinity to HIV1 LAI reverse transcriptase M184V mutant assessed as ATP-mediated excision of zidovudine-monophosphate terminated DNA/DNA template/primer duplex chain at 100 uM by gel shift mobility assay; how it was run: as §4
[21] = target: T2, Human immunodeficiency virus type 1 reverse transcriptase; assay: Binding affinity to wild type HIV1 LAI reverse transcriptase assessed as ATP-mediated excision of zidovudine-monophosphate terminated DNA/DNA template/primer duplex chain at 100 uM by gel shift mobility assay; how it was run: as §4
[22] = test system: Human immunodeficiency virus 1; assay: Binding affinity to HIV1 LAI reverse transcriptase M41L/L210W/T215Y/M184V/G333D mutant assessed as ATP-mediated excision of zidovudine-monophosphate from chain terminated RNA/DNA template/primer duplex; how it was run: as §3
[23] = Binding affinity to HIV1 LAI reverse transcriptase M41L/L210W/T215Y/K65R/G333D mutant assessed as ATP-mediated excision of zidovudine-monophosphate terminated DNA/DNA template/primer duplex chain at 100 uM by gel shift mobility assay; design: species or system Human immunodeficiency virus 1; how it was run: as §4
[24] = test system: Human immunodeficiency virus 1; assay: as §2, with “M41L/L210W/T215Y” for “M41L/L210W/T215Y/M184V”
[25] = test system: Human immunodeficiency virus type 1 reverse transcriptase (Human immunodeficiency virus 1), Q72547 [M41L,L210W,T215Y,M184V]; assay: Binding affinity to 200 nM HIV1 LAI reverse transcriptase M41L/L210W/T215Y/M184V mutant assessed as ATP-mediated excision of zidovudine-monophosphate from chain terminated DNA/DNA template/primer duplex at 100 uM
How it was run: (§5)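 Primer P20 (5′-³²P) on DNA template T57 was chain-terminated with WT RT and 100 μM AZT-TP (30 min, 37°C), gel-purified and reannealed. 200 nM active-site RT with 20 nM terminated T/P in 50 mM Tris-HCl pH 8.0, 50 mM KCl. Started with 3.0 mM ATP, 10 mM MgCl₂, 1 μM TTP and 5 μM ddCTP. Timed aliquots were run on 7 M urea-16% PAGE and phosphorimaged.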

[26] = test system: Human immunodeficiency virus type 1 reverse transcriptase (Human immunodeficiency virus 1), Q72547 [M184V]; assay: Binding affinity to 200 nM HIV1 LAI reverse transcriptase M184V mutant assessed as ATP-mediated excision of zidovudine-monophosphate from chain terminated DNA/DNA template/primer duplex at 100 uM; how it was run: as §5
[27] = test system: Human immunodeficiency virus 1; assay: as §2, with “M41L/L210W/T215Y/K65R” for “M41L/L210W/T215Y/M184V”
[28] = test system: Human immunodeficiency virus 1; assay: as §2, with “M41L/L210W/T215Y/M184V/G333D” for “M41L/L210W/T215Y/M184V”
[29] = target: Human immunodeficiency virus type 1 reverse transcriptase (Human immunodeficiency virus 1, UniProt Q72547, K65R/L210W/M41L/T215Y); assay: Binding affinity to HIV1 LAI reverse transcriptase M41L/L210W/T215Y/K65R mutant assessed as ATP-mediated excision of zidovudine-monophosphate terminated DNA/DNA template/primer duplex chain at 100 uM by gel shift mobility assay; how it was run: as §4
[30] = test system: Human immunodeficiency virus 1; assay: as §2, with “M184V” for “M41L/L210W/T215Y/M184V”
[31] = test system: Human immunodeficiency virus type 1 reverse transcriptase (Human immunodeficiency virus 1), Q72547 [M41L,L210W,T215Y]; assay: Binding affinity to HIV1 LAI reverse transcriptase M41L/L210W/T215Y mutant assessed as ATP-mediated excision of zidovudine-monophosphate from chain terminated RNA/DNA template/primer duplex; how it was run: as §3
[32] = target: Human immunodeficiency virus type 1 reverse transcriptase (Human immunodeficiency virus 1) (UniProt Q72547); assay: Binding affinity to wild type HIV1 LAI reverse transcriptase assessed as ATP-mediated excision of zidovudine-monophosphate from chain terminated RNA/DNA template/primer duplex; how it was run: as §3
[33] = test system: Human immunodeficiency virus 1; assay: (§6) Selectivity ratio of Kd for excision of zidovudine-monophosphate from chain terminated DNA/DNA template/primer duplex in 200 nM HIV1 LAI reverse transcriptase M41L/L210W/T215Y mutant to Kd for excision of zidovudine-monophosphate from chain terminated DNA/DNA template/primer duplex in 200 nM wild type HIV1 LAI reverse transcriptase by gel shift mobility assay
[34] = test system: Human immunodeficiency virus type 1 reverse transcriptase (Human immunodeficiency virus 1), Q72547 [M41L,L210W,T215Y]; assay: Binding affinity to 200 nM HIV1 LAI reverse transcriptase M41L/L210W/T215Y mutant assessed as ATP-mediated excision of zidovudine-monophosphate from chain terminated DNA/DNA template/primer duplex at 100 uM; how it was run: as §5
[35] = test system: Human immunodeficiency virus 1; assay: as §6, with “200 nM HIV1 LAI” for “200 nM wild type HIV1 LAI”, “reverse transcriptase M184V mutant by gel” for “reverse transcriptase by gel”
[36] = test system: Human immunodeficiency virus type 1 reverse transcriptase (Human immunodeficiency virus 1), Q72547 [M41L,L210W,T215Y,M184V]; assay: Binding affinity to HIV1 LAI reverse transcriptase M41L/L210W/T215Y/M184V mutant assessed as ATP-mediated excision of zidovudine-monophosphate from chain terminated RNA/DNA template/primer duplex; how it was run: as §3
[37] = Binding affinity to HIV1 LAI reverse transcriptase M41L/L210W/T215Y/M184V/G333D mutant assessed as ATP-mediated excision of zidovudine-monophosphate terminated DNA/DNA template/primer duplex chain at 100 uM by gel shift mobility assay; design: species or system Human immunodeficiency virus 1; how it was run: as §4
[38] = test system: Human immunodeficiency virus 1; assay: Binding affinity to 200 nM HIV1 LAI reverse transcriptase M41L/L210W/T215Y/M184V/G333D mutant assessed as ATP-mediated excision of zidovudine-monophosphate from chain terminated DNA/DNA template/primer duplex at 100 uM; how it was run: as §5
[39] = target: Human immunodeficiency virus type 1 reverse transcriptase (Human immunodeficiency virus 1) (UniProt Q72547); assay: Binding affinity to 200 nM wild type HIV1 LAI reverse transcriptase assessed as ATP-mediated excision of zidovudine-monophosphate from chain terminated DNA/DNA template/primer duplex at 100 uM; how it was run: as §5

Nc1ccn([C@@H]2CS[C@H](COP(=O)(O)OP(=O)(O)OP(=O)(O)O)O2)c(=O)n1 [LAMIVUDINE TRIPHOSPHATE]
Kd [1]: 9800 nM
Ratio [2]: 0.00061
fold resistance [3]: 48.8
Ratio [4]: 0.00028
Ratio [5]: 0.06
Ratio [6]: 0.04
Kd [7]: 370 nM
Kd [8]: 8200 nM
Kd [9]: 430 nM
fold change (FC) [10]: 1.5
fold change (FC) [11]: 61.8
Kd [12]: 17800 nM
fold change (FC) [13]: 116
Ratio [14]: 0.0004

Cc1cn([C@H]2C[C@H](N=[N+]=[N-])[C@@H](CO[P@](=O)(O)O[P@](=O)(O)OP(=O)(O)O)O2)c(=O)[nH]c1=O [ZIDOVUDINE TRIPHOSPHATE]
Kd [1]: 3500 nM
Kd [7]: 1990 nM
Kd [8]: 2900 nM
Kd [9]: 1150 nM

Cc1cn([C@H]2C[C@H](N=[N+]=[N-])[C@@H](COP(=O)(O)O)O2)c(=O)[nH]c1=O [AZIDOTHYMIDINE MONOPHOSPHATE]
Ratio [15]: 5
Activity [16]: inactive
Kd [17]: 98.4 nM
Kd [18]: 18.8 nM
Ratio [19]: 1.1
Kd [20]: 76.9 nM
Kd [21]: 19.8 nM
Activity [22]: Active
Kd [23]: 22.3 nM
Ratio [24]: 1
Activity [25]: Active
Activity [26]: Active
Ratio [27]: 1
Ratio [28]: 2.3
Kd [29]: 20.5 nM
Ratio [30]: 3.8
Activity [31]: Active
Activity [32]: inactive
fold change (FC) [33]: 4
Activity [34]: Active
fold change (FC) [35]: 4
Activity [36]: Active
Kd [37]: 46.2 nM
Activity [38]: Active
Activity [39]: Active
